Assay results as given in ChEMBL document CHEMBL3576774, “Dactylomelane diterpenes from the sea hare Aplysia depilans” (J Nat Prod, 2015).

Legend:
Assay type in all cases: functional, cell-based
[1] = test system: HeLa; assay: Cytotoxic activity against human HeLa cells assessed as reduction in cell growth incubated for 48 hrs by MTT assay
Method in brief: (§1)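 Monolayers maintained in DMEM with 10% FBS, penicillin/streptomycin at 37 °C, 5% CO2, and passaged at 80–90% confluence. Log-phase cells were seeded at 1 × 10^5 cells/mL and allowed to attach for 24 h. They were then exposed to DMSO-diluted compounds at various concentrations for 48 h. MTT was added at 0.5 mg/mL final for 4 h, dissolved in HCl/2-propanol, and read at 545 nm. Triplicates; IC50 from 3–4 experiments versus untreated control.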

[2] = test system: MCF7; assay: Cytotoxic activity against human MCF7 cells assessed as reduction in cell growth incubated for 48 hrs by MTT assay; method in brief: as §1
[3] = test system: A-431; assay: Cytotoxic activity against human A431 cells assessed as reduction in cell growth incubated for 48 hrs by MTT assay; settings: A-431, 48 h; method in brief: as §1
[4] = test system: HepG2; assay: Cytotoxic activity against human HepG2 cells assessed as reduction in cell growth incubated for 48 hrs by MTT assay; method in brief: as §1
[5] = test system: A549; assay: Cytotoxic activity against human A549 cells assessed as reduction in cell growth incubated for 48 hrs by MTT assay; method in brief: as §1

| Structure (SMILES) | IC50 ([1]; Homo sapiens, HeLa, 48 h) | IC50 ([2]; Homo sapiens, MCF7, 48 h) | IC50 [3] | IC50 ([4]; Homo sapiens, HepG2, 48 h) | IC50 ([5]; Homo sapiens, A549, 48 h) | IC50 ([1]; hela) | IC50 ([2]; mcf7) | IC50 ([4]; hepg2) | IC50 ([5]; a549) |
| --- | --- | --- | --- | --- | --- | --- | --- | --- | --- |
| C=CC(C)(O)CC[C@@H]1C(=C)CC[C@H](Br)[C@@]1(C)CCC(=O)C(C)C (some centres undefined) | 71.4 µM | > 100 µM | > 100 µM | > 100 µM | > 100 µM | – | – | – | – |
| C=CC(C)(O)CC[C@@H]1C(=C)CC[C@H](Br)[C@@]1(C)CCC1OC1(C)C (relative stereo) | 57.9 µM | 71.7 µM | > 100 µM | 53.8 µM | > 100 µM | – | – | – | – |
| C=CC(C)(O)CC[C@@H]1C(=C)CC[C@H](Br)[C@@]1(C)CCC(OC)C(C)(C)O (relative stereo) | > 100 µM | > 100 µM | > 100 µM | > 100 µM | > 100 µM | – | – | – | – |
| C=CC(C)(O)CC[C@@H]1C(=C)CC[C@H](Br)[C@@]1(C)CCC(O)C(C)(C)Cl (relative stereo) | 61 µM | 71.5 µM | > 100 µM | 48.7 µM | 94.1 µM | – | – | – | – |
| C=CC(C)(O)CC[C@@H]1C(=C)CC[C@H](Br)[C@@]1(C)CCC(Br)C(C)(C)O (relative stereo; 2) | – | – | – | – | – | 47.4 µM | 60.7 µM | 66.3 µM | 86.9 µM |
| C=CC(C)(O)CC[C@H]1[C@](C)(CCC=C(C)C)[C@@H](Br)CC[C@@]1(C)O (some centres undefined) | 91.7 µM | 78 µM | > 100 µM | > 100 µM | > 100 µM | – | – | – | – |
| CCCCCCCCCCCCCCCCOP(=O)([O-])OCC[N+](C)(C)C [MILTEFOSINE] | 16.5 µM | 9.2 µM | 12 µM | 26.3 µM | 8.5 µM | – | – | – | – |
| C=CC(C)(O)CC[C@@H]1C(=C)CC[C@H](Br)[C@@]1(C)CCC(O)C(C)(C)O (relative stereo) | > 100 µM | > 100 µM | > 100 µM | > 100 µM | > 100 µM | – | – | – | – |
| C=CC(C)(O)CC[C@@H]1C(=C)CC[C@H](Br)[C@@]1(C)CCC(O)C(=C)C (relative stereo) | > 100 µM | > 100 µM | > 100 µM | > 100 µM | > 100 µM | – | – | – | – |
| C=CC(C)(O)CC[C@@H]1C(=C)CC[C@H](Br)[C@@]1(C)CCC(Br)C(C)(C)O (relative stereo; 3) | 91.8 µM | > 100 µM | > 100 µM | > 100 µM | > 100 µM | – | – | – | – |
